The values that follow come from ChEMBL document CHEMBL3867443, “Polyprenylated Tetraoxygenated Xanthones from the Roots of Hypericum monogynum and Their Neuroprotective Activities” (J Nat Prod, 2016).

Calls of active or inactive are those of the source. No cut-off for these calls is given here.

Data set [1] is described as follows: Neuroprotective activity in rat PC12 cells assessed as reduction in corticosterone-induced lesions by measuring cell viability at 25 uM pretreated for 24 hrs followed by corticosterone-challenge after 48 hrs by MTT assay. In kind it is functional, cell-based. As to conditions: PC-12. In a few lines: (§1)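 PC12 cells seeded at 2 × 10^4 cells/well and pretreated 24 h with compound, then 200 μM corticosterone for 48 h. Fluoxetine 12.50 μM was the positive control. MTT absorbance read at 570 nm with 630 nm reference. Viability given as % of untreated control, mean ± SEM of three independent experiments, compared by ANOVA.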
(Tetrazolium assays rely on reduction of a dye to a coloured formazan, in cell work by metabolically active cells.)

Data set [2] is described as follows: Cytotoxicity against […] BV2 cells assessed as cell viability by MTT assay relative to control. In kind it is toxicity, cell-based, BV-2. Also noted: concentration or dose not given beside the values. As to conditions: mouse, read-out: Activity. The procedure, abridged: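 BV2 microglia in DMEM with 10% heat-inactivated FBS and penicillin/streptomycin, 37 °C, 5% CO2. Viability was read by MTT in the cells used for the NO assay, which received 2 h compound pretreatment and then LPS at 100 ng/mL final for 18 h.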

Data set [3] is described as follows: Neuroprotective activity in rat PC12 cells assessed as reduction in corticosterone-induced lesions by measuring cell viability at 12.5 uM pretreated for 24 hrs followed by corticosterone-challenge after 48 hrs by MTT assay. The note with it: PC-12. The class given is functional, cell-based. The procedure, abridged:
as §1

Data set [4] is described as follows: Neuroprotective activity in rat PC12 cells assessed as reduction in corticosterone-induced lesions by measuring cell viability at 6.25 uM pretreated for 24 hrs followed by corticosterone-challenge after 48 hrs by MTT assay. The class given is functional, cell-based. As to conditions: PC-12. The procedure, abridged: as §1
For another data set, the species on record is Rattus norvegicus. The data set is described as follows: Cytotoxicity against rat PC12 cells at 25 uM by MTT assay. The class given is toxicity, cell-based. The note with it: pc-12, 25 µM. In a few lines: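 PC12 cells in DMEM with 10% FBS, 5% horse serum and penicillin/streptomycin, 37 °C, 5% CO2. Seeded at 2 × 10^4 cells/well and exposed to compound at 25.00 μM. Viability was read by MTT.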

The next data set has as its system BV-2. The data set is described as follows: Inhibition of LPS-induced NO production in […] preincubated for 2 hrs followed by LPS-stimulation measured after 18 hrs by Griess assay. In kind it is functional, cell-based. As to conditions: Mus musculus. In a few lines: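 BV2 cells seeded at 2.5 × 10^5 cells/mL and preincubated 2 h with compound, then LPS at 100 ng/mL final for 18 h. Supernatant was mixed 1:1 with Griess reagent for 10 min at room temperature and read at 540 nm. Inhibition = (AL − A0 − AC)/(AL − A0) × 100. IC50 reported as mean ± SEM of three independent experiments. L-NMMA was the positive control.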
A general note: Nitrite, measured by Griess reagent, commonly stands in for NO production.

For another data set, the system named is PC-12. The data set can be described thus: Decrease in corticosterone-induced intracellular calcium level in rat PC12 cells at 6.25 to 25 uM pretreated for 24 hrs followed by corticosterone-challenge after 48 hrs by Fluo-3AM dye-based flow cytometry. The class given is functional, cell-based. In a few lines:
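PC12 cells were pretreated 24 h with compound (6.25, 12.50, 25.00 μM) or fluoxetine 12.50 μM, then exposed to 200 μM corticosterone for 48 h. Cells were loaded with Fluo-3 AM and analysed by flow cytometry. Results are mean fluorescence intensity relative to vehicle control, mean ± SEM, n = 3.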
Background: Calcium assays in cells follow changes in intracellular calcium, usually with a dye or a luminescent sensor.

Turning to `C[C@]12C[C@H](O)[C@H]3[C@@H](CCC4=CC(=O)CC[C@@]43C)[C@@H]1CC[C@@H]2C(=O)CO`, the Activity in data set [1] stood at 52.8%.
For orientation: IC50 means the concentration at which inhibition is half-maximal. Turning to `C=C(C)C(CC=C(C)C)Cc1c2c(c(O)c3c(=O)c4ccc(O)c(O)c4oc13)C=CC(C)(C)O2` (centres undefined), the viability in data set [2] is greater than 90%. Also, the Activity was 71.2% in data set [3], 64.8% in data set [4], 65.4% in data set [1] and “Non-Toxic” in the data set filed under Rattus norvegicus. The molecule also had an IC50 in the data set on BV-2 greater than 50 µM.
Take `C=C(C)C(CC=C(C)C)Cc1c(O)c(CC=C(C)C)c(O)c2c(=O)c3ccc(O)c(O)c3oc12` (centres undefined): in data set [2], the viability was greater than 90%. In addition, the Activity in data set [3] is 60.2%; in data set [4] it was 57.5%; in data set [1], 66%; in the data set filed under Rattus norvegicus, “Non-Toxic”. This molecule yielded an IC50 with BV-2 of 5.66 µM.
`CNCCC(Oc1ccc(C(F)(F)F)cc1)c1ccccc1` (centres undefined): in data set [3], the Activity came out at 70.5%.
Molecule `CNC(=N)NCCC[C@H](N)C(=O)O` [TILARGININE] displayed an IC50 with BV-2 of 39.3 µM.
In the case of `C=C(C)[C@H](CC=C(C)C)Cc1c(O)c(C[C@@H](CC=C(C)C)C(=C)C)c2oc3c(O)c(O)ccc3c(=O)c2c1O`, in data set [2], the viability is greater than 90%. Besides, the Activity in data set [3] was 83.8%; in data set [4] it was 78.4%; in data set [1], 92%; in the data set filed under Rattus norvegicus, “Non-Toxic”. Moreover, in the data set with PC-12, the outcome was Active. This molecule gave an IC50 with BV-2 of 7.47 µM.
Regarding `C=C(C)C(CC=C(C)C)Cc1c(O)cc(O)c2c(=O)c3ccc(O)c(O)c3oc12` (centres undefined), in data set [2], the viability was greater than 90%. The Activity in data set [3] is 78.1%; in data set [4], 60.7%; in data set [1], 84.1%; in the data set filed under Rattus norvegicus, “Non-Toxic”. The half-maximal inhibitory concentration (IC50) with BV-2 was determined as 8.35 µM.
In the case of `C=C(C)[C@H](CC=C(C)C)Cc1c(O)cc2oc3c(O)c(O)ccc3c(=O)c2c1O`, in data set [2], the viability is greater than 90%. Also, the Activity in data set [3] is 78.8%; in data set [4] it was 75.2%; in data set [1] it was 85.9%; in the data set listed under Rattus norvegicus, “Non-Toxic”. This molecule returned a 50% inhibitory concentration (IC50) with BV-2 of 9.6 µM.
